Assay results: ChEMBL document CHEMBL1145542, “Discovery of a new class of potent, selective, and orally bioavailable CRTH2 (DP2) receptor antagonists for the treatment of allergic inflammatory diseases” (J Med Chem, 2008)

How the values were obtained:
[1] = target: T1, Prostaglandin D2 receptor 2 (Homo sapiens, UniProt Q9Y5Y4); test: Displacement of [3H]PGD2 from human CRTH2 receptor expressed in CHO cells; assay type: cell-based
T1 sequence (Q9Y5Y4 whole entry): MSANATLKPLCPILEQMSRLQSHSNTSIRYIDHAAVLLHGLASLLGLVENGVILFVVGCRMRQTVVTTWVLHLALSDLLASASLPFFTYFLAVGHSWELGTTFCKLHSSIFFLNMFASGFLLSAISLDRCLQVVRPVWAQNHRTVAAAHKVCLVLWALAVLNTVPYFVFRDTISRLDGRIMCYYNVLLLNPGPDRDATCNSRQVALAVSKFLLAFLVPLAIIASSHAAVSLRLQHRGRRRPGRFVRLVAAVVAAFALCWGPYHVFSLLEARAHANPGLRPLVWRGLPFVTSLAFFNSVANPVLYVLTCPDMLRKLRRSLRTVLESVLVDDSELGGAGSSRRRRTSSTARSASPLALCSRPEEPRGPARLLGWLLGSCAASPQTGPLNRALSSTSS
How it was run: (§1)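 Scintillation proximity competition assay: 2–5 µg human or mouse CRTH2 membranes (nitrogen-cavitation, differential centrifugation) with WGA-SPA beads and 1.5 nM [3H]PGD2 in 10 mM HEPES/KOH pH 7.4, 10 mM MnCl2, protease inhibitors, 1% Me2SO, 90 min shaking at room temperature. Nonspecific binding with 1 µM PGD2. Ki by Cheng–Prusoff, mean of ≥3 independent experiments.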

[2] = target: T1, Prostaglandin D2 receptor 2; test: Antagonist activity at human CRTH2 receptor expressed in CHO cell membrane by [35S]GTP-gamma-S binding assay; assay type: functional, cell membranes
How it was run: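 [35S]GTPγS binding at 30 °C on 10 µg human CRTH2 membranes in 20 mM HEPES/KOH pH 7.4, 10 mM MgCl2, 10 µg/mL saponin, 3 µM GDP, 150 mM NaCl, 2% Me2SO. PGD2 preincubation 10 min (antagonist mode: 80 nM PGD2), then 0.15 nM [35S]GTPγS for 30 min. Nonspecific binding with 10 µM GTPγS; stopped by centrifugation, scintillation counting.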

[3] = Apparent permeability across human Caco-2 cell membrane at 10 uM; assay type: ADME, cell-based
How it was run: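 Caco-2 monolayers grown 21 days on Transwell filters; TEER above 800 ohm·cm² required. 10 µM test compound in HBSS added apically (A to B) or basolaterally (B to A), 2 h at 37 °C. Both compartments sampled, analysed by LC/MS-MS.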

[4] = Lipophilicity, log D of the compound; assay type: physicochemical; details: octanol/water
[5] = AUC (0 to last t) in rat at 1 mg/kg, iv; assay type: ADME, organism-based; parameters: time 0 - last, dose 1 mg/kg, route intravenous; details: plasma
How it was run: (§2)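 Male Sprague–Dawley or Janvier rats, three per route, dosed by oral gavage or iv bolus. Serial blood drawn through an indwelling carotid catheter up to 24 h post dose. Plasma pooled by time point, analysed by LC-MS/MS; non-compartmental analysis.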

[6] = AUC (0 to last t) in rat at 5 mg/kg, po; assay type: ADME, organism-based; parameters: time 0 - last, dose 5 mg/kg, route oral; details: plasma; how it was run: as §2
[7] = Oral bioavailability in rat at 5 mg/kg; assay type: ADME, organism-based; details: in vivo; how it was run: as §2
[8] = Cmax in rat at 1 mg/kg, iv; assay type: ADME, organism-based; parameters: dose 1 mg/kg, route intravenous; details: in vivo; how it was run: as §2
[9] = Cmax in rat at 5 mg/kg, po; assay type: ADME, organism-based; parameters: dose 5 mg/kg, route oral; details: in vivo; how it was run: as §2
[10] = Tmax in rat at 1 mg/kg, iv; assay type: ADME, organism-based; parameters: dose 1 mg/kg, route intravenous; details: in vivo; how it was run: as §2
[11] = Tmax in rat at 5 mg/kg, po; assay type: ADME, organism-based; parameters: dose 5 mg/kg, route oral; details: in vivo; how it was run: as §2
[12] = Half life in rat at 1 mg/kg, iv; assay type: ADME, organism-based; parameters: dose 1 mg/kg, route intravenous; details: in vivo; how it was run: as §2
[13] = Clearance in rat at 1 mg/kg, iv; assay type: ADME, organism-based; parameters: dose 1 mg/kg, route intravenous; details: in vivo; how it was run: as §2
[14] = Volume of distribution at steady state in rat at 1 mg/kg, iv; assay type: ADME, organism-based; parameters: dose 1 mg/kg, route intravenous; details: in vivo, read-out: Vdss; how it was run: as §2
[15] = target: T2, Prostaglandin D2 receptor 2 (Mus musculus, UniProt Q9Z2J6); test: Displacement of [3H]PGD2 from mouse CRTH2 receptor expressed in HEK293 cells; assay type: cell-based; how it was run: as §1
T2 sequence (Q9Z2J6 whole entry): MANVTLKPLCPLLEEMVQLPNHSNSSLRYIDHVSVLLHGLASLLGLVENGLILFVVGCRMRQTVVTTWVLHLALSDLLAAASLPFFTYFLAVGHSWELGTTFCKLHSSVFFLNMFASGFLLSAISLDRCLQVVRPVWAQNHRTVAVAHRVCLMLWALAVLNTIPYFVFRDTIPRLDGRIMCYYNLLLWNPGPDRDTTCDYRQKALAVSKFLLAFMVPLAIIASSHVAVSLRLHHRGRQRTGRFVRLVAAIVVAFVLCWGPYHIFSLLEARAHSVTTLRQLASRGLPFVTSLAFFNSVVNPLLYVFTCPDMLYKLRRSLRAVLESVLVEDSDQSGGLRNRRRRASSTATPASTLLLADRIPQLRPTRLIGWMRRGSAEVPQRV

[16] = Intrinsic clearance per mg of protein in human liver microsomes at 3 uM; assay type: ADME, Microsome
How it was run: (§3)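 Rat or human liver microsomes (0.5 mg/mL final) in 0.1 M phosphate pH 7.4 with 3 µM compound (1% DMSO), preincubated at 37 °C, started with 1 mM NADPH. Quenched with cold acetonitrile at 0, 15, 30, 45 min; LC/MS-MS of compound disappearance gives intrinsic clearance.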

[17] = Intrinsic clearance per mg of protein in rat liver microsomes at 3 uM; assay type: ADME, Microsome; how it was run: as §3
[18] = AUC (0 to last t) in Beagle dog at 1 mg/kg, iv; assay type: ADME, organism-based, Canis lupus familiaris; parameters: time 0 - last, dose 1 mg/kg, route intravenous; details: plasma
How it was run: (§4)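 Three male beagle dogs, crossover design; 1 mg/kg given as a solution, iv bolus and oral gavage. Serial blood sampled up to 48 h post dose. Individual plasma samples analysed by LC-MS/MS; PK parameters derived by non-compartmental analysis.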

[19] = AUC (0 to last t) in Beagle dog at 1 mg/kg, po; assay type: ADME, organism-based, Canis lupus familiaris; parameters: time 0 - last, dose 1 mg/kg, route oral; details: plasma; how it was run: as §4
[20] = Oral bioavailability in Beagle dog at 1 mg/kg; assay type: ADME, organism-based, Canis lupus familiaris; details: in vivo; how it was run: as §4
[21] = Cmax in Beagle dog at 1 mg/kg, iv; assay type: ADME, organism-based, Canis lupus familiaris; parameters: dose 1 mg/kg, route intravenous; details: in vivo; how it was run: as §4
[22] = Tmax in Beagle dog at 1 mg/kg, iv; assay type: ADME, organism-based, Canis lupus familiaris; parameters: dose 1 mg/kg, route intravenous; details: in vivo; how it was run: as §4
[23] = Half life in rat at 5 mg/kg, po; assay type: ADME, organism-based; parameters: dose 5 mg/kg, route oral; details: in vivo; how it was run: as §2
[24] = Half life in Beagle dog at 1 mg/kg, iv; assay type: ADME, organism-based, Canis lupus familiaris; parameters: dose 1 mg/kg, route intravenous; details: in vivo; how it was run: as §4
[25] = Clearance in Beagle dog at 1 mg/kg, iv; assay type: ADME, organism-based, Canis lupus familiaris; parameters: dose 1 mg/kg, route intravenous; details: in vivo; how it was run: as §4
[26] = Volume of distribution at steady state in Beagle dog at 1 mg/kg, iv; assay type: ADME, organism-based, Canis lupus familiaris; parameters: dose 1 mg/kg, route intravenous; details: in vivo, read-out: Vdss; how it was run: as §4
[27] = target: T3, Prostaglandin D2 receptor (Homo sapiens, UniProt Q13258); test: Inhibition of prostaglandin D2 receptor
T3 sequence (Q13258 whole entry): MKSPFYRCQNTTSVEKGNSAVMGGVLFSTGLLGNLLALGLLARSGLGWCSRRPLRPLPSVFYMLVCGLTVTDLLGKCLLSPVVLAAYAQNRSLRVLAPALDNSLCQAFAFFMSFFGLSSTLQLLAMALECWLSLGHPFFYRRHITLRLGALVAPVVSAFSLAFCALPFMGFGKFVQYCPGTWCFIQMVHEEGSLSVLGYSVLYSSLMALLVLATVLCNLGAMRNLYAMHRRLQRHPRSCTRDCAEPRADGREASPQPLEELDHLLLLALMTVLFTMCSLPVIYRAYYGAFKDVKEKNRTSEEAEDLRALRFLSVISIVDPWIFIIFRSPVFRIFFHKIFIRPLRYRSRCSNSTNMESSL

[28] = target: Prostaglandin E2 receptor EP2 subtype (Homo sapiens, UniProt P43116); test: Inhibition of prostanoid EP2 receptor
Sequence of Prostaglandin E2 receptor EP2 subtype (P43116 whole entry): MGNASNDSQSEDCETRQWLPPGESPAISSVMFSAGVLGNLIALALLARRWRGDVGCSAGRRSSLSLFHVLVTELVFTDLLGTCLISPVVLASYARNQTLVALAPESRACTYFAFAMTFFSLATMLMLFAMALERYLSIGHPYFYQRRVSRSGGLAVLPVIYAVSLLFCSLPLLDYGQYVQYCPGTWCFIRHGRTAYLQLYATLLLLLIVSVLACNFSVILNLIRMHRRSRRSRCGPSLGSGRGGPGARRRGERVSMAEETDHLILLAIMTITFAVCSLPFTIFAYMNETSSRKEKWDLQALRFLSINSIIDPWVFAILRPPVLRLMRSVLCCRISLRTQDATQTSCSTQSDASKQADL

[29] = Inhibition of prostanoid EP3 receptor
[30] = Inhibition of prostanoid EP4 receptor
[31] = Inhibition of prostanoid FP receptor
[32] = Cmax in Beagle dog at 1 mg/kg, po; details: in vivo
[33] = Tmax in Beagle dog at 1 mg/kg, po; details: in vivo

Cc1noc(-c2ccccc2)c1CN1CC2(CC1=O)C(=O)N(CC(=O)O)c1ccc(Cl)cc12 (configuration not stated)
Ki [1]: 3.8 nM
IC50 [2]: 19 nM
Papp at 10 µM [3]: 2.1 ×10⁻⁶ cm/s
logD [4]: -0.3
AUC(0-t) [5]: 247 ng·h/mL
AUC(0-t) [6]: 2.01 ng·h/mL
bioavailability [7]: 0.2%
Cmax [8]: 1970 ng/mL
Cmax [9]: 6 ng/mL
Tmax [10]: 0 h
Tmax [11]: 0.25 h
half-life [12]: 0.1 h
clearance [13]: 66.7 mL/min/kg
Vd [14]: 0.4 L/kg

O=C(O)CN1C(=O)[C@@]2(CC(=O)N(Cc3cc(Cl)ccc3F)C2=O)c2cc(Cl)ccc21
Ki [1]: 5.3 nM
Ki [15]: 5 nM
IC50 [2]: 66 nM
microsomal CLint at 3 µM [16]: 5 µL/min/mg
microsomal CLint at 3 µM [17]: 19 µL/min/mg
Papp at 10 µM [3]: 26.4 ×10⁻⁶ cm/s
logD [4]: -0.5
AUC(0-t) [5]: 1180 ng·h/mL
AUC(0-t) [6]: 1910 ng·h/mL
AUC(0-t) [18]: 637 ng·h/mL
AUC(0-t) [19]: 339 ng·h/mL
bioavailability [7]: 32%
bioavailability [20]: 52%
Cmax [8]: 1700 ng/mL
Cmax [9]: 163 ng/mL
Cmax [21]: 1950 ng/mL
Tmax [10]: 0 h
Tmax [11]: 1.5 h
Tmax [22]: 0 h
half-life [12]: 13 h
half-life [23]: 5.4 h
half-life [24]: 3 h
clearance [13]: 11.7 mL/min/kg
clearance [25]: 33.3 mL/min/kg
Vd [14]: 7 L/kg
Vd [26]: 5 L/kg
IC50 [27]: > 30000 nM
IC50 [28]: > 30000 nM
IC50 [29]: > 30000 nM
IC50 [30]: > 30000 nM
IC50 [31]: > 30000 nM
Cmax [32]: 68.8 ng/mL
Tmax [33]: 2.67 h
